Assay outcomes from PubChem.
Only some compounds are listed: those with a hit (about 2.3% of all), similar ones and a draw of the others.
TRPC6 inhibitor – blocks the mouse TRPC6 cation channel | AID 2553 | actives 1.1% (n = 310,000) | HEK293-TRPC6, membrane potential dye, ACh-evoked depolarization; hits give low values | B-score at 10 µM;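 active = B-score under library mean minus 3 SD, initial fluorescence not abnormally high, positive integrated signal ratio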;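 note: B-score derived from integrated fluorescence ratio over the kinetic read; more negative B-score means stronger inhibition of depolarization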
Target sequence (Q61143 whole entry, looked up): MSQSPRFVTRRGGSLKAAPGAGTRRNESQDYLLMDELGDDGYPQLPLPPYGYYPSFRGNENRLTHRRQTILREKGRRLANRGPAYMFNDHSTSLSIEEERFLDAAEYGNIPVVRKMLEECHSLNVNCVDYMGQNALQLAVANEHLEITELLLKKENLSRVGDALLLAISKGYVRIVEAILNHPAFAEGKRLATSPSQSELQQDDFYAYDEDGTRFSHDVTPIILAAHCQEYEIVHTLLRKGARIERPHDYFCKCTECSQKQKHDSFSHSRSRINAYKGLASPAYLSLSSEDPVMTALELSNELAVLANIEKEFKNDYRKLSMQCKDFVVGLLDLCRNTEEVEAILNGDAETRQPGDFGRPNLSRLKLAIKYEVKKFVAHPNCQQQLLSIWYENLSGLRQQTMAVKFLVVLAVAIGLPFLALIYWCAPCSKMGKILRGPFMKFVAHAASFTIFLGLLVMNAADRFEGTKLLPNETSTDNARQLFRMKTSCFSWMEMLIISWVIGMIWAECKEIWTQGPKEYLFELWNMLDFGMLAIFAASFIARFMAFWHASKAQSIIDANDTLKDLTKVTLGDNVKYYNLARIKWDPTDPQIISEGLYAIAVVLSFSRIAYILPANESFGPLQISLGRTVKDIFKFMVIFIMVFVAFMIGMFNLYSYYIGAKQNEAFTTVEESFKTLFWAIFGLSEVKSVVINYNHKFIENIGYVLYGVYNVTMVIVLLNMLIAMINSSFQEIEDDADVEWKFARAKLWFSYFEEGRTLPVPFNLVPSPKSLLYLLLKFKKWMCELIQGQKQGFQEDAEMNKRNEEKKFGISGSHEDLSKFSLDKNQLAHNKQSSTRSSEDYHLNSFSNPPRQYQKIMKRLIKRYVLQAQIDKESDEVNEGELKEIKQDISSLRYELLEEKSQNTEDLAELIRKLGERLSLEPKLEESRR
TRPC4 block – inhibitors of mouse TRPC4 channel; Q9QUQ5; HEK293 TRPC4beta/mu-opioid, DAMGO-evoked Fluo4 calcium flux; hits give low values; B-score at 10 µM; actives 0.39% (n = 300,000); AID 2247;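 active = B-score over 3 SD under the library average, no early fluorescence shift, positive overall ratio signal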
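Assay system: TRPC4beta/mu-opioid receptor HEK293 cell line; compound dosing: single concentration per test compound; detection: Fluo4 Ca2+ flux fluorescence; evaluation: per-well B score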
TRPC6 activator – activates the mouse TRPC6 cation channel. HEK293-TRPC6 membrane potential dye fluorescence; hits give high values. AID 2550. B-score at 10 µM. actives 0.13% (n = 310,000). Q61143;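 active = B-score of the integrated fluorescence ratio above library mean plus 3 SD, and starting fluorescence ratio within library mean plus 5 SD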;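 note: higher score means more depolarization so channel activation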
TRPC4 PAM – allosteric potentiators of mouse TRPC4 channel. Q9QUQ5. AID 2227. B-score at 10 µM. actives 0.42% (n = 310,000). HEK293 TRPC4beta/mu-opioid, DAMGO EC20, Fluo-4 Ca2+ flux; hits give high values;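 active = B-score of calcium response area above 5 SD of library B-scores, with initial fluorescence ratio within 5 SD of library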;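 note: B-score of integrated fluorescence ratio over time as area under calcium response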
TRPC4 agonist – activators of mouse TRPC4 channel | Q9QUQ5 | HEK293 TRPC4beta/mu-opioid, Fluo4 calcium fluorescence; hits give high values | B-score at 10 µM | actives 0.49% (n = 310,000) | AID 2237;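 active = B-score above 5 SD of library B-scores, and initial fluorescence ratio not above library mean plus 5 SD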;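 note: positive B-score marks a calcium rise read as TRPC4 activation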
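Technique: kinetic Fluo4 calcium fluorescence; Test system: TRPC4beta and mu-opioid receptor HEK293 stable cells; Measure: B-scored integrated calcium fluorescence ratio; Benchmarks: low control buffer alone, high control maximal DAMGO; Schedule: 45 min room-temperature Fluo4 loading, 110 s read.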
TRPC4 sel inh 2 – second check of whether TRPC6 inhibitors also affect mouse TRPC4 | inhibition, % at 10 µM | actives 42% (n = 920) | shares compounds with TRPC6 inhibitor | AID 2776 | HEK293 TRPC4/MOR, membrane potential dye fluorescence; channel activated by saturating DAMGO dose;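 active = compounds whose fluorescence signal differed from control wells by over 3 SD, either direction, in both duplicate plates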
TRPC4 spec – selectivity of TRPC6 inhibitors: effect on mouse TRPC4. shares compounds with TRPC6 inhibitor. HEK293 TRPC4/mu-opioid, membrane potential fluorescence. activity change, negative = inhibition, % at 10 µM. actives 61% (n = 920);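 active = rise or fall in signal beyond 3 SD of buffer-only wells in both replicate plates, either sign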;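 note: integrated kinetic ratio of fluorescence range over baseline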
HEK293 MPD ctr 2-1 – second counter-screen for TRPC6 inhibitors: parental HEK293 cells; shares compounds with TRPC6 inhibitor; parental HEK293 membrane potential dye fluorescence; maximal acetylcholine challenge after compound addition; signal change vs control, % at 10 µM; actives 31% (n = 920); AID 2779;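 active = membrane potential signal moving either way by over 3 SD of the maximum-effect control, in both duplicate plates, meaning non-specific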
HEK293 MPD ctr-1 – parental HEK293 nonspecific activity of TRPC6 inhibitors. shares compounds with TRPC6 inhibitor. parental HEK293 membrane potential dye fluorescence. membrane potential signal change, % at 10 µM. actives 60% (n = 920);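 active = membrane potential signal shifting up or down by more than 3 SD of buffer-only wells, on both duplicate plates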
HEK293 MPD ctr-2 – parental HEK293 nonspecific activity of TRPC6 modulators | shares compounds with TRPC6 inhibitor | actives 51% (n = 2,400) | membrane potential dye fluorescence | membrane potential signal change, % at 10 µM;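 active = membrane potential signal moves up or down beyond 5 SD from buffer-only wells, on both duplicate plates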
HEK293 MPD ctr 2-2 – second check of TRPC6 modulator effects in parental HEK293 cells; AID 488926; inhibition, % at 10 µM; actives 14% (n = 2,400); shares compounds with TRPC6 inhibitor; membrane potential dye fluorescence; after compound, maximal acetylcholine stimulation;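 active = membrane potential signal drops by more than 5 SD from the mean control signal, in both duplicate plates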;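 note: plate controls were acetylcholine ECmax control wells for no effect and buffer only wells for full effect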
TRPC4 ctr mod – tests whether TRPC6 modulators also affect mouse TRPC4; percent change from control (negative = decrease, positive = increase), % at 10 µM; actives 69% (n = 2,400); HEK293 TRPC4/mu-opioid, membrane potential fluorescence; AID 488927; shares compounds with TRPC6 inhibitor;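 active = membrane potential signal moved up or down beyond 5 SD of buffer control wells, in both duplicate plates, actives on both sides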;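 note: plate controls were assay buffer wells for no effect and DAMGO maximal-effect wells for full effect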
TRPC4 ctr inh 2 – mouse TRPC4 off-target activity of TRPC6 modulators, second screen; shares compounds with TRPC6 inhibitor; AID 488928; actives 55% (n = 2,400); inhibition, % at 10 µM; HEK293 TRPC4/mu-opioid, membrane potential dye fluorescence; stimulated with maximal-effect DAMGO;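 active = drop in membrane potential signal beyond 5 SD of the control wells in both duplicate plates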;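 note: TRPC4 counter screen for TRPC6 hits run under conditions tuned for TRPC6 not TRPC4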
TRPC6 block conf – confirmation of mouse TRPC6 inhibitors; inhibition, % at 10 µM; HEK293-TRPC6, membrane potential dye, ACh-evoked depolarization; shares compounds with TRPC6 inhibitor; actives 43% (n = 3,300);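 active = fluorescence ratio falls more than 5 SD below the full-stimulation control mean, in both duplicate runs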;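 note: integrated fluorescence ratio of peak minus minimum over baseline after agonist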
TRPC6 act confirm – mouse TRPC6 activator confirmation. shares compounds with TRPC6 inhibitor. HEK293-TRPC6 membrane potential dye fluorescence, FDSS. activation, % at 10 µM. actives 11% (n = 2,800). AID 488961;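 active = ratio signal rise beyond 5 SD above unstimulated control wells' mean, seen in both duplicate runs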;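 note: plate controls were buffer EC0 wells for no effect and acetylcholine ECmax response for full effect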
* = called active by the depositor; i = inactive; . = no result shown; + = active, no number.

SMILES	TRPC6 inhibitor	TRPC4 block	TRPC6 activator	TRPC4 PAM	TRPC4 agonist	HEK293 MPD ctr-2	HEK293 MPD ctr 2-2	TRPC4 ctr mod	TRPC4 ctr inh 2	TRPC6 block conf	TRPC6 act confirm	others
CCOC(=O)N1CCN(S(=O)(=O)c2ccc(OCC)c3ccccc23)CC1	-7.8*	i	i	i	i	.	.	.	.	i	i	TRPC4 sel inh 2=i;TRPC4 spec=i;HEK293 MPD ctr 2-1=i;HEK293 MPD ctr-1=i
CN1C2CCC1CC(OC(=O)c1c[nH]c3ccccc13)C2 (stereo unspecified)	i	i	i	i	i	.	.	.	.	.	.
CCC(Cc1ccccc1)NC(=O)C1CCN(S(=O)(=O)c2ccc3c(c2)CC(C)N3C(C)=O)CC1 (stereo unspecified)	i	i	i	i	i	.	.	.	.	.	.
COc1cc2c(cc1OC)CC(=O)NC=C2	i	i	i	i	i	.	.	.	.	.	.
CCS(=O)(=O)N1CCC(C(=O)Nc2cc(C)ccc2O)CC1	i	i	i	i	i	.	.	.	.	.	.
Cc1nnc(SCCn2c(N3CCN(Cc4ccccc4)CC3)nc3c2c(=O)[nH]c(=O)n3C)s1	-7.8*	i	i	i	i	-278%*	i	-44%*	i	i	i
CN(C(=O)c1nn(C)c2c1CS(=O)(=O)c1ccccc1-2)c1cccc(Cl)c1	-5.6*	i	i	i	i	98%*	i	21%*	i	50%*	.
COc1ccc2c(n1)Sc1nc3ccccc3nc1N2	i	i	19*	i	i	210%*	i	106%*	i	i	i
CN(CC(=O)Nc1ccc(Cl)cc1)C(=O)CCc1c[nH]c2ccccc12	i	i	i	i	i	.	.	.	.	.	.
CCN(CC)c1ccc(C=C2C(=O)OC(C)(C(C)(C)C)OC2=O)cc1 (stereo unspecified)	i	i	46*	i	i	i	i	102%*	i	i	i
CCC1CN(C(=O)NCc2ccc(F)cc2)c2cc(C)ccc2O1 (stereo unspecified)	i	i	i	i	i	.	.	.	.	.	.
Oc1ccccc1N=Nc1ccccc1O	i	i	i	i	i	.	.	.	.	.	.
CCC(=O)n1nc(-c2cccnc2)nc1NCc1ccc(OC)cc1	i	i	i	i	i	.	.	.	.	.	.
O=C(Nc1ccc(Cl)c([N+](=O)[O-])c1)C(NCCCO)c1ccccc1 (stereo unspecified)	i	i	i	i	i	.	.	.	.	.	.
